High-throughput results (PubChem BioAssay)
WT yeast gro inh – growth inhibition of WT strain, primary screen, mitochondrial fusion inhibitor project, WT and mutant strains, chemical genetic; mitochondrial fusion phenotypic screen; inhibition, % at 10 µM; 190,000 compounds, 2.1% hits; AID 1362, 2008; in the data active = inhibition above about 58%; tested in S. cerevisiae
SUMO Mot1 rescue – yeast Mot1-301 growth rescue at high temperature, primary screen, SUMOylation pathway inhibitor project, S. cerevisiae, ATP luminescence, 38.5C; S. cerevisiae Mot1-301 growth rescue; percent above DMSO median, 100 means doubled; growth rescue, % at 18.8 µM; 320,000 compounds, 1% hits; AID 2716, 2010;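 active = every valid replicate shows activation above 250% relative to neutral control wells; inactive = the rest, any valid replicate at or below 250%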;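 note: OY570 slx delta 5 strain wells were the positive control but not used for scaling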
CSC inhib – cancer stem cell viability inhibitors, primary screen, luminescence. inhibition, % at 7.5 µM. AID 2717, 2010. cancer stem cell-like cells viability. 300,000 compounds, 1.1% hits; in the data active = inhibition above about 75%; tested in HMLE shEcad cells
Efflux pump inh – inhibitors of Candida efflux pumps in yeast, primary screen, S. cerevisiae, Nile Red, multiplex; AID 485275, 2010; inhibition, % at 10 µM; 330,000 compounds, 0.44% hits; S. cerevisiae Candida pump triplex;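 active = plate passing quality check with inhibition over a set limit, or well fluorescence over plate mean plus 4 SD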;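 note: Nile Red retained in pooled yeast measured as flow cytometry median fluorescence; 0% = buffer negative control and 100% = Enniatin B positive control; higher means more Nile Red kept so more efflux inhibition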
Beta cell apopt – inhibitors of cytokine-induced beta cell apoptosis, primary screen, luminescence; INS-1E cytokine-induced death, ATP luminescence, 48 h; percent of positive-control rescue, neutral wells zero; protection from apoptosis, % (test concentration not listed); 300,000 compounds, 0.8% hits; AID 435005, 2010;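 active = Every replicate reaches about 75%, or at least half do and their mean reaches it too, limit read from the data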;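 note: 0% = cytokine-treated negative control wells and 100% = positive control rescue; higher means more ATP so stronger rescue from cytokine killing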
T cruzi inh – inhibitors of intracellular T. cruzi growth, primary screen, luminescence, NIH3T3 host cells; T. cruzi beta-gal in NIH3T3, 90 h; inhibition, % (test concentration not listed); 300,000 compounds, 1.4% hits; AID 1885, 2009;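 active = mean inhibition across valid replicates above about 55%, limit read from the data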;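 note: signal also drops with host cell toxicity which is not excluded here; 0% = plate median of DMSO wells and 100% = zero luminescence signal; higher percent means less beta-gal luminescence so fewer parasites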
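System: NIH/3T3 fibroblasts plus reporter T. cruzi. Medium: DMEM plus 2% FBS. Probe or stimulus: 5000 reporter trypomastigotes per well. Compound: single 50 nL compound addition per well in DMSO. Incubation: co-culture of at least 90 h after 3 h attachment. Detection: GalScreen β-gal luminescence, detergent lysis, 60 min. Evaluation: parasite load inhibition, %.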
Yeast Mot1 SUMO – growth restoration of Mot1-301 yeast on galactose, dose response, SUMO pathway inhibitor project, whole organism, S. cerevisiae, ATP luminescence, cherry-picked samples | shares compounds with SUMO Mot1 rescue | S. cerevisiae Mot1-301 galactose growth, 24 h; -100 = growth of slx-deleted rescue strain | growth activity, percent, % at 42 µM | 2,300 tested, under 10 active;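 active = Signal drops as the depositor expects, and the fitted half-maximal dose is no more than ten times the top valid tested dose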;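 note: more negative values mean stronger growth rescue toward the control strain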
Numbers without * were called inactive; ? = inconclusive; . = no result given; + = active, no number. Sampled rows, rich in hits. Any-hit rate of the full collection: about 4.8%.

SMILES	WT yeast gro inh	SUMO Mot1 rescue	CSC inhib	Efflux pump inh	Beta cell apopt	T cruzi inh	Yeast Mot1 SUMO
Cc1sc2nc(CN3CCCC3)nc(NCc3ccncc3)c2c1C	12	802*	-14	0	-6	8	0
CC(=O)NNS(=O)(=O)c1scc(S(=O)(=O)c2ccc(Cl)cc2)c1C	.	-22	-1	0	-10	1	.
CN(C)c1ccc(/C=C/C(=O)c2cc(Cl)ccc2O)cc1	.	6	43	0	6	3	.
Cc1cc(C(F)F)n2ncc(C(=O)NCCc3ccccc3Cl)c2n1	12	178	0	0	5	18	.
COc1ccc(CN(C)C(=O)c2ccc(OCC(=O)N3CCOCC3)c(OC)c2)cc1	.	10	.	0	0	.	.
COc1ccc(NC(=O)CN(c2ccc(C(C)C)cc2)S(=O)(=O)c2c(C)noc2C)cc1OC	0	367*	66	0	2	8	0
Cc1ccc(S(=O)(=O)Nc2n[nH]nc2C(=O)NC2CCCCC2)cc1	-8	517*	-11	0	-11	-7	0
C/C(=N\NC(=S)NC1CCCCC1)c1ccc(Cl)c(Cl)c1	.	-6	-6	0	-4	25	.
O=C(COC(=O)c1ccc([N+](=O)[O-])o1)Nc1ncc(Cl)cc1Cl	.	848*	-11	0	-5	.	-1
COc1ccc(OCC(=O)O/N=C(\N)Cc2ccc(Cl)cc2)cc1	10	+	31	0	-5	-13	0
CN(Cc1ccccc1)c1ccc(S(=O)(=O)N2CCC(C(=O)O)CC2)cc1[N+](=O)[O-]	-4	550*	-8	0	-8	5	0
CCOc1ccc2ccccc2c1CNCCN1CCOCC1	16	11	4	0	-2	4	.
O=C(CCCn1c(=S)[nH]c2cc3c(cc2c1=O)OCO3)N1CCN(c2ccc(Cl)cc2)CC1	-7	-7	30	0	-2	32	.
COc1cc(C(=O)NCCC2=CCCCC2)ccc1OC1CCN(C(C)=O)CC1	.	547*	4	0	-5	8	1
CCNCc1nc2cc(Cl)ccc2c(=O)[nH]1	0	831*	-11	0	3	5	0
CC(C)(C)NC(=O)CN(C(=O)CCC(=O)Nc1nccs1)c1ccc2c(c1)OCCO2	.	543*	.	0	1	0	0
Nn1c(SCc2cc([N+](=O)[O-])cc3c2OCOC3)nnc1-c1ccccn1	.	531*	-8	0	-7	-1	1
CN(C)c1ccc(C(=O)N2CCCC(CCC(=O)N3CCN(c4ccccn4)CC3)C2)cc1 (stereo not given)	.	554*	2	0	-1	9	0
O=C1N=C(N2CCN(c3ccccc3)CC2)SC1Cc1ccccc1 (stereo not given)	-8	530*	-25	0	-5	0	0
CC(=O)/C=C/n1c(=S)oc2ccccc21	5	421*	-1	0	100*	21	-2
S=C(Nc1ccccc1)Nc1ccc(Cl)cn1	14	-9	-20	0	5	7	.
Cc1cccc(CC(=O)Nc2ccc(C(=O)N3CCOCC3)cc2)c1	.	-14	-16	0	-5	-17	.
C[C@H](NC(=O)[C@H](Cc1ccccc1)NC(=O)c1cc2cc(Cl)ccc2n1C)C(=O)O	.	-11	-3	0	-5	-54	.
COCCNC(=O)CSc1nc2scc(-c3ccccc3)c2c(=O)[nH]1	.	1	17	0	-3	-30	.
CCOc1ccc(OCC)c(NC(=O)Cn2c(C)nc3ccccc3c2=O)c1	16	-1	3	0	5	12	.
SMILES	WT yeast gro inh	SUMO Mot1 rescue	CSC inhib	Efflux pump inh	Beta cell apopt	T cruzi inh	Yeast Mot1 SUMO
CCNc1ccc(S(=O)(=O)N(C)C)cc1NCC(=O)Nc1ccccc1Br	-4	987*	9	0	-3	-4	0
N#CC1(c2ccc(NC(=O)c3ccccc3)cc2)CCCC1	-15	9	18	0	11	6	.
COC(=O)CCC(=O)OC1(C)C(=O)C2=CN(CCc3c[nH]c4ccccc34)C(c3ccc(OC)cc3)=CC2=C(Br)C1=O (stereo not given)	.	419*	-2	0	-2	1	0
Cc1cccc(C(=O)N[C@H](C(=O)Nc2ccc(C)c(S(=O)(=O)N3CCOCC3)c2)C(C)C)c1	.	-1	21	0	7	.	.
O=C1NC2(CCCCC2)NN1c1ccccc1	2	479*	44	0	-6	5	1
Cc1c(C(=O)N2CCOCC2)c(S(=O)(=O)Nc2cccc(Br)c2)c(C)n1C	.	553*	4	0	-6	4	1
Cc1oc(-c2ccccc2Cl)nc1CS(=O)(=O)CC(=O)N1CCOCC1	.	-9	-11	0	-3	-1	.
Cc1csc(Cn2c(CN(C)C)nc3ccccc3c2=O)n1	10	82	16	0	-6	-2	.
CCSc1nc2ccccc2c(=O)n1C1CCOC(C)(C)C1 (stereo not given)	-2	545*	-32	0	-11	13	0
Cc1nc2ccc(S(=O)(=O)N3CCCCC3)cc2s1	.	-12	.	0	-3	12	.
CC(=O)Nc1ccc(NS(=O)(=O)c2ccccc2)cc1	6	.	-3	0	1	-13	.
O=C(Nc1ccsc1C(=O)O)c1cccc(C(F)(F)F)c1	.	968*	11	0	3	5	0
CCOC(=O)C(NC(=O)c1ccccc1)(N1CCOCC1)C(F)(F)F (stereo not given)	7	+	8	0	-1	-16	0
CC[C@@H]1C/C=C\Cc2ccccc2[C@H](C(=O)C[C@@H](O)CC(C)=O)OC1=O	.	497*	.	1	?	.	-1
Cc1ccc(CN2CCC(c3cc(-c4cccs4)n[nH]3)CC2)cc1	38	54	2	0	-5	?	.
